Source: PubChem BioAssay
This is a sample that favours compounds with a hit; in the whole collection about 2.6% have one here.
OXTR ag: human OXTR agonists, primary screen, fluorescence, CHO-OTR cells, Fluo-8 calcium | Oxytocin receptor (Homo sapiens), P30559 | Fluo-8 calcium fluorescence; normalized: DMSO 0%, oxytocin 100% | activation, % at 3 µM | 320,000 tested, 0.32% active;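 active = activation above the mean of all tested compounds plus 3 SD, cutoff set per screening run, cut at about 20% in these data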;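 note: peak over basal fluorescence ratio from a 100 s FLIPR kinetic read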
V1aR counter: agonists of human V1a receptor, primary screen, counter-screen for OXTR agonist project, fluorescence, CHO-V1R cells. Vasopressin V1a receptor (Homo sapiens), P37288. Fluo-8 calcium fluorescence, agonist mode; 0% DMSO, 100% 3 nM vasopressin. activation, % at 3 µM. 320,000 tested, 0.25% active. AID 2797, 2010;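 active = activation above the mean activation of all tested compounds plus 3 SD, per screening run, cut at about 20% in these data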;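 note: signal is peak over basal fluorescence ratio across a 100 second FLIPR read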
OXTR potentiator: human OXTR potentiators, primary screen, fluorescence, CHO-OTR cells, Fluo-8 calcium; Oxytocin receptor (Homo sapiens), P30559; Fluo-8 calcium fluorescence, potentiator mode; 0% = oxytocin EC15, 100% = EC100; activation, % at 3 µM; 320,000 tested, 0.061% active;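 active = activation above that plate's cutoff, the mean activation of tested compounds plus 3 SD, cut at about 6.6% in these data, passing the limit was not always enough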;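 note: 100% uses oxytocin at 75 nM as the full agonist control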
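Assay system: CHO cell line stably expressing human OTR | Also added: Oxytocin at about EC15, sub-maximal agonist stimulus | Times: Compound 6 min at room temperature before oxytocin, 100 s read | Measured by: Fluo-8 intracellular calcium fluorescence, ex 470-495, em 515-575 nm | Controls: EC15 oxytocin alone as 0%, 75 nM oxytocin as 100%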
CHO parental Ca: ATP-evoked calcium signal inhibitors, parental CHO, primary screen, counter-screen for OX1R antagonist project, cell-based, fluorescence, Fluo-8 calcium dye; parental CHO-K1, ATP-induced calcium, Fluo-8 fluorescence; inhibition, % at 5.6 µM; 330,000 tested, 0.63% active;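 active = inhibition above that plate's mean sample inhibition plus 3 SD, cut at about 26% in these data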;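 note: 0% = ATP-challenged DMSO wells and 100% = DMSO wells without ATP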
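test system = CHO parental line | reagent = ATP stimulus | measured by = intracellular calcium via Fluo-8 no-wash fluorescent dye | control set = ATP and no-ATP DMSO wells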
OX1R antag-1: antagonists of human orexin 1 receptor (OX1R). AID 485270, 2010. Orexin/Hypocretin receptor type 1 (Homo sapiens), O43613. OX1R-expressing cells, FRET antagonist read-out. inhibition, % at 6.6 µM. 330,000 tested, 1.8% active; in the data active = inhibition mostly above about 38%, no sharp cut-off; inactive = mostly below about 40%;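 note: 0% = agonist challenge alone and 100% = reference antagonist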
Target sequence (O43613 whole entry, looked up): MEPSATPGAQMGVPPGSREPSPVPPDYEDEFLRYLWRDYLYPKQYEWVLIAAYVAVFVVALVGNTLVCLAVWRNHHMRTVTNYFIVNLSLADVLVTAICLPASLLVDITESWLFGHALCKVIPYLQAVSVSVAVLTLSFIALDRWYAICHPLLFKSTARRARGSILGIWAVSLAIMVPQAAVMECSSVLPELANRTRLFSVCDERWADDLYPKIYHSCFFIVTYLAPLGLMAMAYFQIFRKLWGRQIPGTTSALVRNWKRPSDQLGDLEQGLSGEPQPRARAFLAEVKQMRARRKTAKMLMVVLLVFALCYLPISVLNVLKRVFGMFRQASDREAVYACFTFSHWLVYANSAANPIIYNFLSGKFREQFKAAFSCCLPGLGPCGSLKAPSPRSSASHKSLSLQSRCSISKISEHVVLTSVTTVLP
OX1R antag-2: OX1R (HCRTR1) antagonists, primary screen, fluorescence, CHO/OX1R cells, Fluo-8 calcium, orexin A | Orexin/Hypocretin receptor type 1 (Homo sapiens), O43613 | Fluo-8 calcium fluorescence | inhibition, % at 5 µM | 330,000 tested, 0.43% active;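 active = inhibition above its plate's threshold, mean inhibition of all tested compounds on the plate plus 3 SD, cut at about 37% in these data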;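 note: 0% = orexin A challenge wells and 100% = SB-334867-A antagonist wells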
OX1R HTRF confirm: OX1R (HCRTR1) antagonists, confirmation, cell-based, HTRF; shares compounds with OX1R antag-1; OX1R-expressing cells, HTRF antagonist assay; inhibition, % at 6.6 µM; 1,800 tested, 49% active; AID 492964, 2010; in the data active = inhibition above about 55%;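 note: CHO cells expressing OX1R stimulated with orexin A at about EC80; 0% = agonist challenge alone and 100% = reference antagonist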
CHO-K1 HTRF cnt: signal inhibition in parental CHO-K1 cells, counter-screen for OX1R antagonist project, cell-based, HTRF; shares compounds with OX1R antag-1; HTRF counterscreen; inhibition, % at 6.6 µM; 1,800 tested, 48% active; in the data active = inhibition above about 17%;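 note: 0% = agonist challenge with vehicle and 100% = vehicle alone without agonist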
Starred values were filed as active, the others as inactive.

Results for CN(CC(=O)NCCN1CCCCCC1)S(=O)(=O)c1cccc2nsnc12 ?
OXTR ag: -0.1; V1aR counter: 0.1; OXTR potentiator: -7.2; CHO parental Ca: -19.7; OX1R antag-1: 80.4*; OX1R antag-2: -19.0; OX1R HTRF confirm: 33.6; CHO-K1 HTRF cnt: 41.5*

What do the screens show for `O=C(COc1ccc(Br)cc1)Nc1ccc(-c2nnc(-c3ccco3)o2)cc1`?
OXTR ag: 2.0; V1aR counter: 0.1; OXTR potentiator: 6.8; CHO parental Ca: -3.1; OX1R antag-1: -0.7; OX1R antag-2: -21.4

Results for CC1CCCCN1S(=O)(=O)c1ccc2c(c1)C(C)(C)C(=O)N2C (stereo not given) ?
OXTR ag: 0.2; V1aR counter: 0.6; OXTR potentiator: -2.3; CHO parental Ca: -1.0; OX1R antag-1: 16.8; OX1R antag-2: -18.3

What do the screens show for `O=C(Nc1ccc(S(=O)(=O)N2CCOCC2)cc1)c1ccc([N+](=O)[O-])o1`?
OXTR ag: 0.4; V1aR counter: 0.6; OXTR potentiator: -0.8; CHO parental Ca: -5.5; OX1R antag-1: 63.1; OX1R antag-2: 3.8

Results for c1ccc2c(-c3nc4ncccc4o3)cccc2c1 ?
OXTR ag: -1.3; V1aR counter: -1.4; OXTR potentiator: -0.6; CHO parental Ca: -17.7; OX1R antag-1: 90.5*; OX1R antag-2: -6.6; OX1R HTRF confirm: 88.8*; CHO-K1 HTRF cnt: 9.9

What do the screens show for `Nc1ccc2c(c1)C(=O)C(=O)c1ccccc1-2`?
OXTR ag: -0.6; V1aR counter: 0.6; OXTR potentiator: -2.2; CHO parental Ca: -16.8; OX1R antag-1: active; OX1R antag-2: -0.8; OX1R HTRF confirm: 82.7*; CHO-K1 HTRF cnt: 41.3*

Results for Cc1ccc(C)c(-n2nnnc2SCC(=O)NNC(=O)c2ccco2)c1 ?
OXTR ag: 0.2; V1aR counter: 0.7; OXTR potentiator: -9.7; CHO parental Ca: -13.2; OX1R antag-1: 30.6; OX1R antag-2: -12.4

How did COC(=O)C1=C(C)N(C)C(=O)NC1c1cc2c(cc1[N+](=O)[O-])OCO2 (stereo not given) do in these assays?
OXTR ag: -0.3; V1aR counter: 0.6; OXTR potentiator: -3.7; CHO parental Ca: -11.7; OX1R antag-1: 91.1*; OX1R antag-2: -5.4; OX1R HTRF confirm: 33.2; CHO-K1 HTRF cnt: 25.0*

How did COc1ccccc1NC(=O)COC(=O)c1ccc([N+](=O)[O-])s1 do in these assays?
OXTR ag: 0.3; V1aR counter: -0.6; OXTR potentiator: -5.1; CHO parental Ca: -13.5; OX1R antag-1: 90.7*; OX1R antag-2: -13.1; OX1R HTRF confirm: 37.1; CHO-K1 HTRF cnt: 48.4*

How did Cc1nnc(SCC(=O)Nc2nc(-c3ccccc3)cs2)n1N do in these assays?
OXTR ag: -0.2; V1aR counter: 0.3; OXTR potentiator: -2.9; CHO parental Ca: -17.2; OX1R antag-1: 8.6; OX1R antag-2: -0.6

How did O=[n+]1c2c(n([O-])c3cc(F)ccc31)CCCC2 do in these assays?
OXTR ag: -0.7; V1aR counter: -0.5; OXTR potentiator: -10.7; CHO parental Ca: -1.6; OX1R antag-1: 81.8*; OX1R antag-2: -9.1; OX1R HTRF confirm: 36.3; CHO-K1 HTRF cnt: 53.7*

Results for NS(=O)(=O)c1ccc(CCNC(=O)c2ccc[nH]c2=S)cc1 ?
OXTR ag: 0.5; V1aR counter: -0.4; OXTR potentiator: -3.0; CHO parental Ca: -5.7; OX1R antag-1: -2.7; OX1R antag-2: -12.8

What do the screens show for `CN(c1ccc(O)cc1)c1nc(O)c(C2=c3ccccc3=NC2=O)s1`?
OXTR ag: -1.1; V1aR counter: -0.7; OXTR potentiator: -5.1; CHO parental Ca: -17.2; OX1R antag-1: 78.8*; OX1R antag-2: 10.2; OX1R HTRF confirm: 45.4; CHO-K1 HTRF cnt: 13.1

How did NS(=O)(=O)c1ccc(NN=C2CCN(Cc3ccccc3)CC2)c([N+](=O)[O-])c1 do in these assays?
OXTR ag: 7.0; V1aR counter: 9.0; OXTR potentiator: -12.6; CHO parental Ca: -2.7; OX1R antag-1: 82.7*; OX1R antag-2: 8.0; OX1R HTRF confirm: 19.0; CHO-K1 HTRF cnt: 7.3

How did CNc1ccc(C(=O)c2ccccc2C(=O)O)cc1[N+](=O)[O-] do in these assays?
OXTR ag: 0.8; V1aR counter: 0.0; OXTR potentiator: -6.0; CHO parental Ca: 0.9; OX1R antag-1: 79.6*; OX1R antag-2: -21.0; OX1R HTRF confirm: 24.7; CHO-K1 HTRF cnt: 35.7*

What do the screens show for `CC(C)c1ccc(CCNC(=O)CSC(=S)N2CCCC2)cc1`?
OXTR ag: -2.0; V1aR counter: -0.4; OXTR potentiator: -0.7; CHO parental Ca: -16.2; OX1R antag-1: 19.4; OX1R antag-2: -30.5

How did O=c1c2ccccc2nc2ccc(N3CCOCC3)nn12 do in these assays?
OXTR ag: -1.3; V1aR counter: -1.1; OXTR potentiator: -19.5; CHO parental Ca: -3.8; OX1R antag-1: 93.5*; OX1R antag-2: -11.2; OX1R HTRF confirm: 31.5; CHO-K1 HTRF cnt: 36.7*

What do the screens show for `COc1ccccc1C1CCN(C(=O)c2ccc(Cl)cc2)CC1`?
OXTR ag: -1.9; V1aR counter: -1.8; OXTR potentiator: -3.5; CHO parental Ca: -12.5; OX1R antag-1: 3.4; OX1R antag-2: -22.9

How did Cc1cc(=O)oc2c(CN3CCCC3)c(O)ccc12 do in these assays?
OXTR ag: 0.8; V1aR counter: 0.8; OXTR potentiator: 0.4; CHO parental Ca: -7.2; OX1R antag-1: 0.5; OX1R antag-2: -11.5

How did CCN(CC)c1ccc(/C=N/NC(=O)c2c(Cl)cnn2C)c(O)c1 do in these assays?
OXTR ag: -1.6; V1aR counter: -0.4; OXTR potentiator: -5.6; CHO parental Ca: -9.2; OX1R antag-1: 76.9*; OX1R antag-2: 20.3; OX1R HTRF confirm: 66.4*; CHO-K1 HTRF cnt: 11.5
